In the EternaBench riboswitch data:

Test system: MS2 coat protein
Assay: apparent Kd, MS2 coat protein; higher = weaker binding; RNA-MaP array; FMN 200 µM where present
Method in brief: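 Designs were transcribed by stalled E. coli RNA polymerase on Illumina sequencing-chip clusters. They were titrated with SNAP-549-labelled MS2 coat protein from 0.7 or 1.5 nM, doubling to 3 µM, in 100 mM Tris-HCl pH 7.5, 80 mM KCl, 4 mM MgCl2, BSA, DTT, yeast tRNA and Tween-20, without and then with constant ligand. The apparent Kd is the median of filtered per-cluster fits after normalisation of green signal to red-channel RNA signal and control-cluster median Fmax.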

[1] = designed as: OFF switch for flavin mononucleotide, no ligand
[2] = ligand present: flavin mononucleotide, designed as: OFF switch for flavin mononucleotide
[3] = designed as: ON switch for flavin mononucleotide, no ligand
[4] = ligand present: flavin mononucleotide, designed as: ON switch for flavin mononucleotide

Sequence	apparent Kd [1] [nM]	apparent Kd [2] [nM]	apparent Kd [3] [nM]	apparent Kd [4] [nM]
UUAAUAAGUGUGAGGAUAUGCUGGUCCUUGGAUCAGCAGAAGGCACAUGAGGAUCACCCAUGUACAAUAUAUUA	33.6	215		
CCUAGUUGGUAAGGAUAUCCUACACUGUUCUGACCCGUGCAAGCUACAUGAGGAUCACCCAUGUAGGAGAAGGUGCGUCAACGC	9.11	9.13		
GUGUAGUCAGGAUAUACAUAGGAAGAGAAGAGAAGAGAAGGACAUGAGGAUCACCCAUGUAGAAGGGACAGUGU	46.7	40.9		
AAAAAACAUGAGGAUCACCCAUGUCCUCGGACAUGAGGAUAUGUACAGACUUCGGUCUGUACAGAAGGCAUGUCUU			302	308
CCGGAAACGGGUAGCUGACAUGAGGAUCACCCAUGUGUUUCACAGGAUAUGGAUCCUAAUUGGAUCCAGAAGGGUGUCAGCUAC			1040	157
CACGUCCACACAGGAUAUGCUGGACUUUGUCCAGCAGAAGGGUGACAACAUGAGGAUCACCCAUGUAGGACGUGUAUAUUUAAU			1040	196
GAUUAACAUGAGGAUCACCCAUGUGAGGAUAUGGACUGGCUCACUUUCCGAUUCGGGUCUAGAAGGCGCAUCUU	33.5	33.2		
GCGUCAGUUUCACAUGUAAUACAUGAGGAUCACCCAUGUUACUAGGAUAUGUAUUAGAAUUAUCAACAGAAGGAGUAAUGACGC	11.1	12.8		
GCAAUGUAAGGAUAUUCGGAGUCCUGCCGGGCAGGUAGGUUGGAGAAGGUACAUGAGGAUCACCCAUGUGAGCC	48.6	170		
UUAUGUAUUGUAGGAUAUCACAAGUUAUGUAUUAUAAUUGUAAUUUUGUAAUGAGAAGGACAUAUACAUGAGGAUCACCCAUGU	18.9	14.9		
GAUUCACAUGAGGAUCACCCAUGUGAGGAUAUAGUGCAGGAGGUGAAUGUCCACCUCUCUAGAAGGCACACGGG	22.3	23.6		
CUUUUGUGAGGAUAUCAGUAGUAAAUAAAUAAAAUUAUUACUGAGAAGGCACAUGAGGAUCACCCAUGUUCCUC	40.1	192		
CAUUCGUGUCUAGGAUAUGAGUGACAAGCACGAGAUUUUCUCGCCGCUAGCUCAGAAGGAGACAUGAGGAUCACCCAUGUAAGG	96.4	17.4		
UGGUACAUCGGAGGAUAUCAUGUGAUAACAUGAGGAUCACCCAUGUCGAUGGAGACAUCGGAGAUUGAGAAGGCCGAUGUACCU			801	84.2
CCUUUUGUAUAAGGAUAUGUAACAAGGUAUAGAUCGGUAGAAUUUGUGCUUACAGAAGGUAUACAUGAGGAUCACCCAUGUCGA	22.1	140		
CUUUCGUGAGGAUAUGUGGCUUCGAUCGUGAGAUCGAGGCUACAGAAGGCACAUGAGGAUCACCCAUGUUCCUC	38.8	487		
AGCCAACAUGAGGAUCACCCAUGUCUACAGGAUUAAGGAUAUGGGCAGGACUUCCCUGCACUAGAAGGUGAUCCAA			28.9	251
AAGACAUGAGGAUCACCCAUGUAAAGACCGGUCGAUCAAUGUGAGGAUAUACCAUAAUUGAUAGGGUAGAAGGCACUGGGUUGA			168	128
AUUUCGUCAGGAUAUCCUAGUAAUUGUUUCAUAUUUACAAAGGAGAAGGGACAUGAGGAUCACCCAUGUUUGUC	24.7	23.1		
AAUGGCUAGCGCUCUGGAACUGCACAGGAUAUGAAGAGCUACAUGAGGAUCACCCAUGUUUAAAAUCAGAAGGGUGAGUAUCAG			166	16.2
ACGUGUCGUGUAGGAUAUGACACAGGAAACUGGUCAGAAGGACAUGAGGAUCACCCAUGUAAAGUGUUUAAGAAUGACGUAUGC	43.9	106		
CCACUCUAUGCAGGAUAUCGAGCCUGGGCCUUAUUUUUUGUAAACAUGAGGAUCACCCAUGUCUUCGAGAAGGGCAUAACAACG	178	241		
CCACGUCACAUCUACAUGAGGAUCACCCAUGUCGAAAGACAUGAGGAUAUGCAUCCUAAUUGGAUGCAGAAGGCAUGGACGUGG			1080	71.2
AGUUAAUAUCGAGGAUAUGUCUAGACACAUGAGGAUCACCCAUGUAUGUGUAUAGAAGGCAAAAUUAACAGCAUGUUACAUGCA			30.6	24.9
CUUUUGGGAGGAUAUACAUGAGGAUCACCCAUGUGGUCGUGACCAAGUAAGCGCACUCGUAGAAGGCCCACGAC	66.7	98		
CACAAGAAAGUCGAACGUGUAACGAGAAGGUCUACAUCACAACAUGAGGAUCACCCAUGUGAUAAGAAGGAUAUUGUUGCGCGG	8.76	8.32		
AGCUAGUCAGGAUAUACGUAAAUGUCGAAAGACGUAUUGGGACAUGAGGAUCACCCAUGUAGAAGGGACUAGCA	27.2	108		
AGAAAGGUAGGAUAUACGAAAAAAAAGGGUAGAAAAAAAACACAUGAGGAUCACCCAUGUAGAAGGACCAAAGA	28.9	96.6		

Sequence	apparent Kd [1] [nM]	apparent Kd [2] [nM]	apparent Kd [3] [nM]	apparent Kd [4] [nM]
UUUAUUUUUAGAGGAUAUAUUGUGUGUGAGAGAAUAGAAGGCUAAACAUACAUACAUAACAUGAGGAUCACCCAUGUCCAUGUU			69.2	54.9
UUAAUUCAUGUAGGAUAUCCGAUGCGAAGCGUUGGAGAAGGACAUGAGGAUCACCCAUGUUCUAGCGUCUGAGUACAGAUGCAA	26.9	88.5		
CGCUGAGGCGAGAAGGCACAAGAGUGGUGGCGGACAUGAGGAUCACCCAUGUGAGGAUAUCGCACUUGGCGGUGCCUAAAACUA	344	39		
UAUAACUUACAGAAGGGUAUUGUGGUGCAUUAUUAGUAGGAAAUACUAUACAGGAUAUGUAAUACAUGAGGAUCACCCAUGUUC			22.3	14.9
CCUAAGGACACAGGAUAUAGCGUGGUUGCUGGGCUCCAACGGCGAGCGGCGCUAGAAGGGUGACCACAUGAGGAUCACCCAUGU			532	162
GGCAGACAUGAGGAUCACCCAUGUGAGGAUAUCGUCAUAGAUGCAAAAGCAUCUAUGACGAGAAGGUACAUGCC	23.2	19.2		
CGAGAUCUUGAGAAGGCAUAAUAUAUAAUACCACAUGUUUACAUGAGGAUCACCCAUGUUUCCUAUGAGGAUAUCAGGAUUUCG	20.9	17.1		
UUAAUAAAGUAAGGAUAUACAUGAGGAUCACUCGUAGAAGGUACUAUACAUGAGGAUCACCCAUGUUCCGGUCAGAAGACUGGA			1100	778
UUAUACAUUCGAGGAUAUCGGAGAGAAAUCUUUCGAGAAGGCGAUUCAUGAUGUAUUAUCCUGGACAUGAGGAUCACCCAUGUA			96.8	76.9
UCUAUGAAGAUUCGUCAAUACAGUUAGGAUAUGAGAGACAUGAGGAUCACCCAUGUGCAUGUUGAUUAGAAGGAACAAUUAUCU	20.9	19.3		
UUAUUCUAUAUAGGAUAUUGAUGCAAUUUACCUCAAGAAGGAUAUACAUGAGGAUCACCCAUGUUGGAUAGGGUUAGUUUGUUU			79.4	76.5
UAUAUAUAGUAAGGAUAUGUAAUUAUUUUAGAAACAGAAGGUACUGACAUGAGGAUCACCCAUGUUUUAGUGUGGGCAUGUAGA	90.4	147		
AUUAUACAUGAGGAUCACCCAUGUUUUGGUGGAUCAGGAUAUAAAUUGAAUGAGUUUUAGUUAGAAGGGAUAUUUA			50.6	36.3
AGGAUGUUAGGAUAUCGGAGAUGCGGGAGGAGGUGGAGGUACGAGAAGGAACAUGAGGAUCACCCAUGUGGAAG	20.3	19.9		
GUUUUAUAGAUCCAUUUUAACAACAUGAGGAUCACCCAUGUGCAGGAUAUCGUUUGUUUUAUAUUCGAGAAGGGCAAAUUCAUU	44.3	102		
AUCCAGCGAGGAUAUACAUAGUUUUUUUCGUUUUGUCUCGAACAUGAGGAUCACCCAUGUAGAAGGUGCUUCAC	72.5	67.2		
UCCACUGCUGAGAAGGGAUACGUUUGGGUCGCAUCAGGAUAUCGAUACAGUGCAGCAUGAGGACAUGAGGAUCACCCAUGUGUG			140	29.5
CAGCAAAGGUAGAAGGCAGUACUGAUACAGUACUGAGGAUAUACAUGAGGAUCACCCAUGUUCUUCAGCUGGAAAUAAAUAAAA	8.98	134		
ACCCGCAGCCGUCAGGAUAUGUUCGCGUCAACAUGAGGAUCACCCAUGUGUGACAAGAAGUACACGCAGAAGGGAUCAAUGCGGG			16.4	18.3
AUCAGCUCGUCAGGAUAUACGUCACUGCUUCGGCAGUGUGGUAAGGUCACAUGAGGAUCACCCAUGUAGAAGGGACGAGCUGAU	8.32	120		
GUCAGCUCGUGAGGAUAUACAACACUGCUUCGGCAGUGUAUUAAGAUCACAUGAGGAUCACCCAUGUAGAAGGCACCAGCUGAU	16.3	215		
GUGCCUUGGAAGAAGGCCGAUAGCAAAGCUAUCGGAGGAUAUUCAUACCGGAAACGGACAUGAGGAUCACCCAUGUGGCACAAA			15.3	6.96
CCUAUAAGAAAAUAGACGAAGUGGCCAGAAGGUGAAUGCCACAUGAGGAUCACCCAUGUUUCGAUCAAGGAUAUGGUUUCUCAC			497	129
GAGUAGAUAGCAGGAUAUCUAUUUCCUACAUGAGGAUCACCCAUGUAGAUGAUCACCCAUGUAAAGGAGAAGGGCUAUCUAUUC			355	160
UCUGCCGCCGUGAGGAUAUGCCCGCGAAAACGCGGGCAGAAGGCACAUGAGGAUCACCCAUGUCCCGCGGUUUU	16.1	36.7		
UGGUACUAGGGAGGAUAUGGGAAGAUACAUGAGGAUCACCCAUGUUUAAGAAUGCCGAGAGGCAACUAGAAGGCCCUAGAACCU			406	19.7
AGGUAACAUGAGGAUCACCCAUGUAAGGUGAACGUAGGAUAUCGAGGAGGUAGGGUAGGCCGAGAAGGACGAGGAG			293	179
